Assays:
Eps15 EH2 = assay: ITC of Rsn5-NPF1 with Eps15 EH2; assay type: binding; settings: protein concentration in the ITC cell increased to 0.5 mM
EH domain of EHD1 = assay: ITC of NPF peptides binding to EHD1 EH; set-up: species or system mouse; settings: for Ka / TΔS / ΔG / ΔH / ΔS: 25 mM MOPS pH 7.0, 1 mM CaCl2
Outline: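 Mouse EHD1 EH domain (V437–E534) expressed as a GST fusion, purified on glutathione resin and thrombin-cleaved on beads. Protein and peptides were dialysed at 4°C against 25 mM MOPS pH 7.0, 1 mM CaCl2, with KCl varied where applicable. ITC was run at 20°C unless stated (5–25°C), with 50–200 μM protein in the cell and peptide titrant 10-fold higher. Single-site fit gave Ka, n and ΔH; ΔG = −RTlnKa, and TΔS came from ΔG = ΔH − TΔS.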

Substance: Ac-GPSLNPFDEED-NH2 [Rsn5-NPF1]
- interaction detected by ITC (Eps15 EH2): unable to detect any interaction
- fold higher affinity than Rfp2-NPF2 (EH domain of EHD1; ITC, EHD1 EH): 100 fold
- Ka (EH domain of EHD1; ITC, 5.0 °C): 2.03e+06 M⁻¹
- TΔS (EH domain of EHD1; ITC, 5.0 °C): -0.9542 kcal/mol
- ΔG (EH domain of EHD1; ITC, 5.0 °C): -8.02 kcal/mol
- ΔH (EH domain of EHD1; ITC, 5.0 °C): -8.986 kcal/mol
- ΔS (EH domain of EHD1; ITC, 5.0 °C): −3.43 cal mol^−1 K^−1
- Ka (EH domain of EHD1; ITC, 10.0 °C): 1.71e+06 M⁻¹
- TΔS (EH domain of EHD1; ITC, 10.0 °C): -1.606 kcal/mol
- ΔG (EH domain of EHD1; ITC, 10.0 °C): -8.068 kcal/mol
- ΔH (EH domain of EHD1; ITC, 10.0 °C): -9.684 kcal/mol
- ΔS (EH domain of EHD1; ITC, 10.0 °C): −5.67 cal mol^−1 K^−1
- Ka (EH domain of EHD1; ITC, 15.0 °C): 1.1e+06 M⁻¹
- TΔS (EH domain of EHD1; ITC, 15.0 °C): -2.467 kcal/mol
- ΔG (EH domain of EHD1; ITC, 15.0 °C): -7.958 kcal/mol
- ΔH (EH domain of EHD1; ITC, 15.0 °C): -10.44 kcal/mol
- ΔS (EH domain of EHD1; ITC, 15.0 °C): −8.56 cal mol^−1 K^−1
- Ka (EH domain of EHD1; ITC, 20.0 °C): 814000 M⁻¹
- TΔS (EH domain of EHD1; ITC, 20.0 °C): -3.401 kcal/mol
- ΔG (EH domain of EHD1; ITC, 20.0 °C): -7.921 kcal/mol
- ΔH (EH domain of EHD1; ITC, 20.0 °C): -11.33 kcal/mol
- ΔS (EH domain of EHD1; ITC, 20.0 °C): −11.6 cal mol^−1 K^−1
- Ka (EH domain of EHD1; ITC, 20 °C, KCl 25.0 mM): 302000 M⁻¹
- TΔS (EH domain of EHD1; ITC, 20 °C, KCl 25.0 mM): -3.079 kcal/mol
- ΔH (EH domain of EHD1; ITC, 20 °C, KCl 25.0 mM): -10.42 kcal/mol
- ΔS (EH domain of EHD1; ITC, 20 °C, KCl 25.0 mM): −10.5 cal mol^−1 K^−1
- Ka (EH domain of EHD1; ITC, 20 °C, KCl 50.0 mM): 168000 M⁻¹
- TΔS (EH domain of EHD1; ITC, 20 °C, KCl 50.0 mM): -3.401 kcal/mol
- ΔG (EH domain of EHD1; ITC, 20 °C, KCl 50.0 mM): -7.002 kcal/mol
- ΔH (EH domain of EHD1; ITC, 20 °C, KCl 50.0 mM): -10.42 kcal/mol
- ΔS (EH domain of EHD1; ITC, 20 °C, KCl 50.0 mM): −11.6 cal mol^−1 K^−1
- Ka (EH domain of EHD1; ITC, 20 °C, KCl 75.0 mM): 115000 M⁻¹
- TΔS (EH domain of EHD1; ITC, 20 °C, KCl 75.0 mM): -3.548 kcal/mol
- ΔG (EH domain of EHD1; ITC, 20 °C, KCl 75.0 mM): -6.782 kcal/mol
- ΔH (EH domain of EHD1; ITC, 20 °C, KCl 75.0 mM): -10.34 kcal/mol
- ΔS (EH domain of EHD1; ITC, 20 °C, KCl 75.0 mM): −12.1 cal mol^−1 K^−1
- Ka (EH domain of EHD1; ITC, 20 °C, KCl 100.0 mM): 86500 M⁻¹
- TΔS (EH domain of EHD1; ITC, 20 °C, KCl 100.0 mM): -4.251 kcal/mol
- ΔG (EH domain of EHD1; ITC, 20 °C, KCl 100.0 mM): -6.616 kcal/mol
- ΔH (EH domain of EHD1; ITC, 20 °C, KCl 100.0 mM): -10.88 kcal/mol
- ΔS (EH domain of EHD1; ITC, 20 °C, KCl 100.0 mM): −14.5 cal mol^−1 K^−1
- Ka (EH domain of EHD1; ITC, 20 °C, KCl 125.0 mM): 65000 M⁻¹
- TΔS (EH domain of EHD1; ITC, 20 °C, KCl 125.0 mM): -4.046 kcal/mol
- ΔG (EH domain of EHD1; ITC, 20 °C, KCl 125.0 mM): -6.45 kcal/mol
- ΔH (EH domain of EHD1; ITC, 20 °C, KCl 125.0 mM): -10.5 kcal/mol
- ΔS (EH domain of EHD1; ITC, 20 °C, KCl 125.0 mM): −13.8 cal mol^−1 K^−1
- Ka (EH domain of EHD1; ITC, 20 °C, KCl 150.0 mM): 53000 M⁻¹
- TΔS (EH domain of EHD1; ITC, 20 °C, KCl 150.0 mM): -4.163 kcal/mol
- ΔG (EH domain of EHD1; ITC, 20 °C, KCl 150.0 mM): -6.331 kcal/mol
- ΔH (EH domain of EHD1; ITC, 20 °C, KCl 150.0 mM): -10.5 kcal/mol
- ΔS (EH domain of EHD1; ITC, 20 °C, KCl 150.0 mM): −14.2 cal mol^−1 K^−1
- Ka (EH domain of EHD1; ITC, 20 °C, KCl 300.0 mM): 24800 M⁻¹
- TΔS (EH domain of EHD1; ITC, 20 °C, KCl 300.0 mM): -4.369 kcal/mol
- ΔG (EH domain of EHD1; ITC, 20 °C, KCl 300.0 mM): -5.889 kcal/mol
- ΔH (EH domain of EHD1; ITC, 20 °C, KCl 300.0 mM): -10.26 kcal/mol
- ΔS (EH domain of EHD1; ITC, 20 °C, KCl 300.0 mM): −14.9 cal mol^−1 K^−1
- Ka (EH domain of EHD1; ITC, 20 °C, KCl 450.0 mM): 17800 M⁻¹
- TΔS (EH domain of EHD1; ITC, 20 °C, KCl 450.0 mM): -4.721 kcal/mol
- ΔG (EH domain of EHD1; ITC, 20 °C, KCl 450.0 mM): -5.696 kcal/mol
- ΔH (EH domain of EHD1; ITC, 20 °C, KCl 450.0 mM): -10.43 kcal/mol
- ΔS (EH domain of EHD1; ITC, 20 °C, KCl 450.0 mM): −16.1 cal mol^−1 K^−1
- Ka (EH domain of EHD1; ITC, 25.0 °C): 606000 M⁻¹
- TΔS (EH domain of EHD1; ITC, 25.0 °C): -4.056 kcal/mol
- ΔG (EH domain of EHD1; ITC, 25.0 °C): -7.881 kcal/mol
- ΔH (EH domain of EHD1; ITC, 25.0 °C): -11.94 kcal/mol
- ΔS (EH domain of EHD1; ITC, 25.0 °C): −13.6 cal mol^−1 K^−1
- non-electrostatic ΔG (EH domain of EHD1; from (Ka)ne, 20°C): -5.2 kcal/mol
- ΔCp (change in heat capacity upon binding) (EH domain of EHD1; from response of ΔH to temperature, 5 to 25°, ITC): −150 cal mol^−1 K^−1

From publication PMC2857698 (Biochemistry, 2010)
